Data from ChEMBL document CHEMBL2396525, “Synthesis and anti-HCMV activity of 1-[ω-(phenoxy)alkyl]uracil derivatives and analogues thereof” (Bioorg Med Chem, 2013).
Calls of active or inactive are those of the source. No cut-off for these calls is given here.

Tests used:
Human alphaherpesvirus 2 [1] = assay: Antiviral activity against Herpes simplex virus type 2 G; assay type: functional, organism-based; conditions: strain G
Summary of the method: (§1)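 Confluent HEL, Vero, HeLa or MDCK cell cultures were inoculated with 100 CCID50 of virus alongside varying compound concentrations. Cytopathicity was scored when it reached completion in untreated virus controls. EC50 is the concentration that reduces virus-induced cytopathogenicity by 50%.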

Sindbis virus = assay: Antiviral activity against Sindbis virus; assay type: functional, organism-based; summary of the method: as §1
Human alphaherpesvirus 3 [2] = assay: Antiviral activity against Varicella-zoster virus YS; assay type: functional, organism-based
Summary of the method: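 VZV was assayed by plaque formation. Confluent cell cultures received 10 or 100 PFU with varying compound concentrations, and plaques were recorded once complete in untreated infected controls. EC50 is the concentration that reduces plaque formation by 50%.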

Human alphaherpesvirus 2 [3] = assay: Antiviral activity against Herpes simplex virus type 2 Lyons; assay type: functional, organism-based; summary of the method: as §1
Human betaherpesvirus 5 [4] = assay: Antiviral actiivty against Human herpesvirus 5 Davis infected in HEL assessed as reduction of virus-induced plaque formation; assay type: functional, organism-based; conditions: Human betaherpesvirus 5, Davis
Summary of the method: (§2)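 HCMV strains AD-169 and Davis were tested on confluent human embryonic lung fibroblast monolayers infected with 100 PFU in the presence of serial compound concentrations. Plaques were counted once formation was complete in untreated infected controls. EC50 is the concentration that cuts plaque formation by 50%.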

[5] = tested on: Mammalian orthoreovirus 1; assay: Antiviral activity against Reovirus-1; assay type: functional, organism-based; summary of the method: as §1
Vaccinia virus = assay: Antiviral activity against Vaccinia virus Lederle; assay type: functional, organism-based; conditions: Orthopoxvirus vaccinia
Human alphaherpesvirus 3 [6] = assay: Antiviral activity against Varicella-zoster virus OKA; assay type: functional; conditions: strain Oka vaccine
Summary of the method: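 Confluent cell monolayers were infected with 10 or 100 PFU of VZV in the presence of serial compound dilutions. Plaque formation was recorded once untreated infected controls reached completion. EC50 was the concentration that reduced plaque formation by 50%.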

[7] = Cytotoxicity against HEL assessed as minimum cytotoxic concentration required to cause microscopically detectable alteration in cell morphology; assay type: cell-based; conditions: human, HEL cells
Influenza A virus [8] = assay: Antiviral activity against Influenza virus A virus H3N2; assay type: functional, organism-based
Summary of the method: (§3)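 The assay was a cell-based cytopathicity inhibition test on confluent monolayers with serial compound dilutions. EC50 was the concentration that reduced virus-induced cytopathicity by 50%.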

Influenza A virus [9] = assay: Antiviral activity against Influenza virus A virus H1N1; assay type: functional, organism-based; summary of the method: as §3
[10] = tested on: Human immunodeficiency virus 1; assay: Antiviral activity against HIV1 3B infected in human CEM cells assessed as inhibition of virus-induced giant cell formation after 4 to 5 days; assay type: functional, organism-based; conditions: CCRF-CEM
Summary of the method: (§4)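 CEM cells at about 3 × 10^5 cells/mL were infected with 100 CCID50 of HIV per mL, with compound dilutions present. They were incubated 4–5 days at 37 °C in humidified CO2, and syncytia were scored microscopically. EC50 is the concentration that inhibits giant cell formation by 50%.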

[11] = tested on: Respiratory syncytial virus; assay: Antiviral activity against Respiratory syncytial virus Long; assay type: functional, organism-based; summary of the method: as §1
[12] = tested on: Human immunodeficiency virus 2; assay: Antiviral activity against HIV2 ROD infected in human CEM cells assessed as inhibition of virus-induced giant cell formation after 4 to 5 days; assay type: functional, organism-based; conditions: ISOLATE ROD, CCRF-CEM; summary of the method: as §4
Human alphaherpesvirus 1 [13] = assay: Antiviral activity against thymidine kinase deficient acyclovir-resistant Herpes simplex virus type 1 KOS; assay type: functional, organism-based
HEL = assay: Cytotoxicity against HEL; assay type: cell-based; conditions: human
Coxsackievirus B4 = assay: Antiviral activity against Coxsackie B4 virus; assay type: functional, organism-based; summary of the method: as §1
Human respirovirus 3 = assay: Antiviral activity against Parainfluenza virus 3; assay type: functional, organism-based; summary of the method: as §1
Human alphaherpesvirus 1 [14] = assay: Antiviral activity against Herpes simplex virus type 1 KOS; assay type: functional, organism-based; summary of the method: as §1
Human betaherpesvirus 5 [15] = assay: Antiviral actiivty against Human herpesvirus 5 AD169 infected in HEL assessed as reduction of virus-induced plaque formation; assay type: functional, organism-based; conditions: Human betaherpesvirus 5, AD169; summary of the method: as §2
Influenza B virus = assay: Antiviral activity against Influenza B virus; assay type: functional, organism-based; summary of the method: as §3
[16] = tested on: Vesicular stomatitis virus; assay: Antiviral activity against Vesicular stomatitis virus; assay type: functional, organism-based
Punta Toro virus = assay: Antiviral activity against Punta Toro virus; assay type: functional, organism-based; summary of the method: as §1
Feline coronavirus = assay: Antiviral activity against Feline coronavirus; assay type: functional, organism-based

SMILES	Activity (Human alphaherpesvirus 2 [1])	Activity (Sindbis virus)	Activity (Human alphaherpesvirus 3 [2])	Activity (Human alphaherpesvirus 2 [3])	EC50 (Human betaherpesvirus 5 [4])	Activity [5]	Activity (Vaccinia virus)	Activity (Human alphaherpesvirus 3 [6])	MCC [7]	Activity (Influenza A virus [8])	Activity (Influenza A virus [9])	Activity [10]	Activity [11]	Activity [12]	Activity (Human alphaherpesvirus 1 [13])	CC50 (HEL)	Activity (Coxsackievirus B4)	Activity (Human respirovirus 3)	Activity (Human alphaherpesvirus 1 [14])	EC50 (Human betaherpesvirus 5 [15])	other results
CCCOC(=O)c1ccc(OCCCCCn2ccc(=O)[nH]c2=O)cc1	inactive	inactive	inactive	inactive	45 µM	inactive	inactive	inactive	≥ 100 µM	inactive	inactive	inactive	inactive	inactive	inactive	> 100 µM	inactive	inactive	inactive	45 µM	Activity (Influenza B virus): inactive; Activity [16]: inactive; Activity (Punta Toro virus): inactive; Activity (Feline coronavirus): inactive
CC(C)(C)c1ccc(OCCCCCn2ccc(=O)[nH]c2=O)cc1	inactive	inactive	inactive	inactive	12 µM	inactive	inactive	inactive	100 µM	inactive	inactive	inactive	inactive	inactive	inactive	40 µM	inactive	inactive	inactive	14 µM	Activity (Influenza B virus): inactive; Activity [16]: inactive; Activity (Punta Toro virus): inactive; Activity (Feline coronavirus): inactive
O=c1ccn(CCCCCOc2ccc(Br)cc2)c(=O)[nH]1	inactive	inactive	inactive	inactive	12 µM	inactive	inactive	inactive	100 µM	inactive	inactive	inactive	inactive	inactive	inactive	> 100 µM	inactive	inactive	inactive	9.4 µM	Activity (Influenza B virus): inactive; Activity [16]: inactive; Activity (Punta Toro virus): inactive; Activity (Feline coronavirus): inactive
Cc1ccc(OCCCCCn2ccc(=O)[nH]c2=O)cc1	inactive	inactive	inactive	inactive	> 20 µM	inactive	inactive	inactive	100 µM	inactive	inactive	inactive	inactive	inactive	inactive	> 100 µM	inactive	inactive	inactive	> 20 µM	Activity (Influenza B virus): inactive; Activity [16]: inactive; Activity (Punta Toro virus): inactive; Activity (Feline coronavirus): inactive
O=c1ccn(CCCCCOc2ccccc2)c(=O)[nH]1	inactive	inactive	inactive	inactive	> 100 µM	inactive	inactive	inactive	> 100 µM	inactive	inactive	inactive	inactive	inactive	inactive	> 100 µM	inactive	inactive	inactive	> 100 µM	Activity (Influenza B virus): inactive; Activity [16]: inactive; Activity (Punta Toro virus): inactive; Activity (Feline coronavirus): inactive
CC(C)c1ccc(OCCCCCn2ccc(=O)[nH]c2=O)cc1	inactive	inactive	inactive	inactive	15 µM	inactive	inactive	inactive	100 µM	inactive	inactive	inactive	inactive	inactive	inactive	> 100 µM	inactive	inactive	inactive	25 µM	Activity (Influenza B virus): inactive; Activity [16]: inactive; Activity (Punta Toro virus): inactive; Activity (Feline coronavirus): inactive
N#Cc1ccc(OCCCCCn2ccc(=O)[nH]c2=O)cc1	inactive	inactive	inactive	inactive	5.5 µM	inactive	inactive	inactive	100 µM	inactive	inactive	inactive	inactive	inactive	inactive	100 µM	inactive	inactive	inactive	8.9 µM	Activity (Influenza B virus): inactive; Activity [16]: inactive; Activity (Punta Toro virus): inactive; Activity (Feline coronavirus): inactive
O=c1[nH]c(=O)n(CCCCCOc2ccc(Br)cc2)cc1I	inactive	inactive	inactive	inactive	20 µM	inactive	inactive	inactive	≥ 100 µM	inactive	inactive	inactive	inactive	inactive	inactive	> 100 µM	inactive	inactive	inactive	13 µM	Activity (Influenza B virus): inactive; Activity [16]: inactive; Activity (Punta Toro virus): inactive; Activity (Feline coronavirus): inactive
O=c1[nH]c(=O)n(CCCCCOc2ccc(Br)cc2)cc1Br	inactive	inactive	inactive	inactive	67 µM	inactive	inactive	inactive	> 100 µM	inactive	inactive	inactive	inactive	inactive	inactive	> 100 µM	inactive	inactive	inactive	36 µM	Activity (Influenza B virus): inactive; Activity [16]: inactive; Activity (Punta Toro virus): inactive; Activity (Feline coronavirus): inactive
O=c1ccn(CCCCCCCCOc2ccc(Br)cc2)c(=O)[nH]1	inactive	inactive	inactive	inactive	8.9 µM	inactive	inactive	inactive	≥ 100 µM	inactive	inactive	inactive	inactive	inactive	inactive	> 100 µM	inactive	inactive	inactive	12 µM	Activity (Influenza B virus): inactive; Activity [16]: inactive; Activity (Punta Toro virus): inactive; Activity (Feline coronavirus): inactive
